{"data": "Experimental data pooled from the literature", "target": "Dual specificity mitogen-activated protein kinase kinase 3 (MAP2K3, Homo sapiens, UniProt P46734)", "One construct used (P46734 1-347)": "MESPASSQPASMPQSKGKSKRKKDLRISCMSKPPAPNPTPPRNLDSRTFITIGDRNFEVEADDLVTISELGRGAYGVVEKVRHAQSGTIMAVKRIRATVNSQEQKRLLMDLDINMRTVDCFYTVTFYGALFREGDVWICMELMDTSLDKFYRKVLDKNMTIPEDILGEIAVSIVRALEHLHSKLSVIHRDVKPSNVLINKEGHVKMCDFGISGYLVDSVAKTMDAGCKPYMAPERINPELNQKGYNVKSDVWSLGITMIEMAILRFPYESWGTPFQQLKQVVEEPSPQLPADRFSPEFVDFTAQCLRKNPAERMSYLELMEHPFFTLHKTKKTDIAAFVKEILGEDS", "note": "Protocols differ between the studies behind these lines."}
{"SMILES": "CN(C)C(=O)Cn1cc(-c2nc([C@@](C)(c3ccc(-c4cnc(N)nc4)cc3)C3CC3)no2)cn1", "observed": "cell-free assay", "method": "competition with immobilised ligand", "tested at": "1 µM", "remaining binding [%]": 83}
{"SMILES": "C[C@H]1CCN(c2nccc(-c3cnn4ncccc34)n2)C1", "observed": "binding", "tested at": "1 µM", "remaining binding [%]": 69}
{"SMILES": "c1cncc(-c2cccc(Nc3nccc(NC4CCCCC4)n3)c2)c1", "observed": "binding", "method": "competition with immobilised ligand", "tested at": "10 µM", "remaining binding [%]": 32}
{"SMILES": "CN(C)c1nccc(-c2cnn3ncccc23)n1", "observed": "binding", "tested at": "1 µM", "remaining binding [%]": 51}
{"SMILES": "COc1cnc(Nc2cccc(S(N)(=O)=O)c2)nc1N1CCN(c2ccccc2)CC1", "observed": "binding", "method": "competition with immobilised ligand", "tested at": "1 µM", "remaining binding [%]": 79}
{"SMILES": "C[C@@H](c1ccc(-n2cnc3c(N)ncnc32)cc1)N1CCc2nn(C)c(Cc3ccccc3)c2C1=O", "observed": "binding", "method": "competition with immobilised ligand", "tested at": "0.1 µM", "remaining binding [%]": 63}
{"SMILES": "C[C@H](NC(=O)c1cnc2n1[C@](C)(Cc1ccc(C#N)cc1)C(=O)N2c1cc(Cl)c(F)c(Cl)c1)C(=O)NC1(c2ccccn2)CC1", "observed": "cell-free assay", "method": "competition with immobilised ligand", "tested at": "1 µM", "remaining binding [%]": 80}
{"SMILES": "COc1ccnn2ncc(-c3ccnc(N(C)C)n3)c12", "observed": "binding", "tested at": "1 µM", "remaining binding [%]": 71}
{"SMILES": "CCCOc1ccc([C@H]2[C@H](C(=O)O)[C@@H](c3ccc4c(c3)OCO4)CN2CC(=O)Nc2c(CC)cccc2CC)cc1", "observed": "cell-free assay", "method": "competition with immobilised ligand", "tested at": "1 µM", "remaining binding [%]": 60}
{"SMILES": "F[C@@H]1CCN(c2nccc(-c3cnn4ncccc34)n2)C1", "observed": "binding", "tested at": "1 µM", "remaining binding [%]": 83}
{"SMILES": "O=C(Nc1c[nH]nc1C(=O)NC1CCNCC1)c1cc(F)cc(F)c1", "observed": "binding", "method": "competition with immobilised ligand", "tested at": "1 µM", "remaining binding [%]": 100}
{"SMILES": "O=C(c1ccc(Nc2nccc(-c3cc4ccccc4s3)n2)cc1)N1CCC(N2CCCC2)CC1", "observed": "binding", "method": "competition with immobilised ligand", "tested at": "1 µM", "remaining binding [%]": 42}
{"SMILES": "FC(F)(F)Oc1cccc(-c2cnc3ccc(-c4ccncc4)nn23)c1", "observed": "cell-free assay", "method": "competition with immobilised ligand", "tested at": "5 µM", "remaining binding [%]": 35}
{"SMILES": "CO[C@@H](C)c1c(Nc2ccc([C@H](N(C)C(=O)C3CCS(=O)(=O)CC3)C(F)(F)F)cc2)cnc2cc(Cl)nn12", "observed": "cell-free assay", "method": "competition with immobilised ligand", "tested at": "1 µM", "remaining binding [%]": 93}
{"SMILES": "N[C@H]1CCN(c2nccc(-c3cnn4ncccc34)n2)C1", "observed": "binding", "tested at": "1 µM", "remaining binding [%]": 67}
{"SMILES": "O=C(c1ccc(Nc2ncc(Cl)c(-c3cc4ccccc4s3)n2)cc1)N1CCC(N2CCCC2)CC1", "observed": "binding", "method": "competition with immobilised ligand", "tested at": "1 µM", "remaining binding [%]": 43}
{"SMILES": "Cc1cnn2ncc(-c3ccnc(N(C)C)n3)c2c1", "observed": "binding", "tested at": "1 µM", "remaining binding [%]": 83}
{"SMILES": "O=C(NCCCN1CCOCC1)c1ccc(Nc2nccc(-c3cc4ccccc4s3)n2)cc1", "observed": "binding", "method": "competition with immobilised ligand", "tested at": "1 µM", "remaining binding [%]": 47}
{"SMILES": "N#CC1(c2ccccn2)CCN(Cc2cc(C(=O)N3CCCC3)c(=O)n3ccccc23)CC1", "observed": "cell-free assay", "method": "competition with immobilised ligand", "tested at": "1 µM", "remaining binding [%]": 81}
{"SMILES": "CNC(=O)[C@@H]1CC[C@@H](n2c(-c3ccc4cnccc4c3)nc3ccc(C(=O)NCc4cccc(C(N)=O)c4)cc32)C1", "observed": "binding", "method": "competition with immobilised ligand", "tested at": "1 µM", "remaining binding [%]": 98}
{"SMILES": "c1cnn2ncc(-c3ccnc(N4CCC45COC5)n3)c2c1", "observed": "binding", "tested at": "1 µM", "remaining binding [%]": 31}
{"SMILES": "O=C(NCc1ncc(C(F)(F)F)cc1Cl)c1ccc2c(c1)C1(CCS(=O)(=O)CC1)[C@@H](C1CC1)N2S(=O)(=O)c1ccc(F)cc1", "observed": "cell-free assay", "method": "competition with immobilised ligand", "tested at": "1 µM", "remaining binding [%]": 73}
